# EBI2 block = EBI2 receptor antagonists, beta-arrestin recruitment, primary screen, cell-based, luminescence, 7a,25-OHC stimulation, uHTS; G-protein coupled receptor 183 (Homo sapiens), P32249; 7a,25-OHC stimulated; inhibition, % at 5 µM; hit rate 0.81% among 360,000; in the data active = inhibition above about 38%;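 also: enzyme fragment complementation signal reports receptor beta-arrestin coupling in cells; 0% = agonist plus DMSO wells and 100% = wells without agonist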
# APJ agonist = agonists of human apelin receptor APJ, primary screen, CHO-K1 cells, PathHunter beta-arrestin, luminescence. 0% DMSO wells, 100% apelin. activation, % at 20 µM. P35414. hit rate 0.11% among 330,000. AID 2520, 2010;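 active = activation more than six SD over the plate average, tested at 20 µM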;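 also: 0% = DMSO alone and 100% = apelin-13 at 10 nM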
#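 Test system – PathHunter CHO-K1 APJ (AGTRL-1) beta-arrestin reporter cells · Input – 1000 cells/well · Compound – single test compound dose, 20 µM final, 1% DMSO · Times – compound stimulation 90 min at 25 °C, detection 60 min · Technique – beta-gal luminescence · Read-out basis – APJ–arrestin association signal · Control set – negative DMSO alone, positive Apelin-13 at 10 nM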
# APJ antagonist = antagonists of human apelin receptor APJ, primary screen, CHO-K1 cells, beta-arrestin complementation, luminescence | P35414 | inhibition, % at 20 µM | hit rate 0.32% among 330,000;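 active = inhibition above about 40% at 20 µM, limit read from the data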;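 also: cells challenged with 10 nM apelin-13 agonist together with compound; plate controls were apelin-13 plus DMSO wells for no effect and DMSO wells lacking apelin-13 for full effect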
# CXCR6 inh = CXCR6 receptor inhibitors, primary screen, cell-based, beta-arrestin, luminescence, CHO-K1 PathHunter, 1536-well. inhibition, % at 20 µM. C-X-C chemokine receptor type 6 (Homo sapiens), O00574. AID 602244, 2012. hit rate 0.36% among 360,000; in the data active = inhibition above about 34%, passing the limit was not always enough;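 also: antagonist mode with CXCL16 agonist at 10 nM final; 0% = 10 nM CXCL16 with DMSO and 100% = unstimulated wells without agonist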
# CCR6 antagonist = CCR6 receptor antagonists, primary screen, cell-based, CHO-K1, luminescence, beta-arrestin, uHTS; inhibition, % at 20 µM; CHO-K1 CCR6 PathHunter beta-arrestin, CCL20-stimulated; hit rate 0.49% among 340,000; C-C chemokine receptor type 6 (Homo sapiens), P51684; AID 493098, 2011;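 active = compounds whose inhibition of the agonist-driven luminescence signal at 20 µM reaches about 50%, limit read from the data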;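 also: cells stimulated with CCL20 at 14 nM final; plate controls were DMSO with CCL20 for no effect and DMSO without agonist for full effect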
# Target sequence (P51684 whole entry, looked up): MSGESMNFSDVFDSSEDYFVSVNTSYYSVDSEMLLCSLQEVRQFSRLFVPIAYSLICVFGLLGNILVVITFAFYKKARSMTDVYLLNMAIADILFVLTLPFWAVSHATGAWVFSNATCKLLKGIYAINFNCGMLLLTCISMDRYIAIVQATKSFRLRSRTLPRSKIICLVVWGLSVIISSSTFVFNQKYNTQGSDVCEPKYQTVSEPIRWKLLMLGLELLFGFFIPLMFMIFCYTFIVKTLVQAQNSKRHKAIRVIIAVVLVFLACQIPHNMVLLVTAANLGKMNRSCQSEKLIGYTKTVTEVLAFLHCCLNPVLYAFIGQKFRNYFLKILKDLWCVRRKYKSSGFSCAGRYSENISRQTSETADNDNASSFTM
# * hit, by the source's call; · = no result given. In the library only some 1.5% were active in any assay of this set; here they are far more common.
SMILES,EBI2 block,APJ agonist,APJ antagonist,CXCR6 inh,CCR6 antagonist
CC1(C)OC2CC3C4CCC5=CC(=O)C=CC5(C)C4(F)C(O)CC3(C)C2(C(=O)CO)O1 (configuration not stated),-8,·,·,-9,·
Cc1nc([N+](=O)[O-])c(Br)n1CC(=O)c1ccc2ccccc2c1,55*,-2,3,18,25
CNC(=O)OC1CC2CC1[C@H]1CCCCN1C2=O (some centres not stated),0,·,·,2,·
CCOc1ccc2oc(C(=O)N3CCN(c4ccccc4OCC)CC3)c(C)c2c1,27,-2,15,-7,7
Cc1ccc(S(=O)(=O)/N=C2\C=C(Nc3cccc(C(=O)O)c3)C(=O)c3ccccc32)cc1,-2,0,18,27,23
CC1(C)C2CC[C@]3(C)C(CC=C4[C@@H]5C[C@@](C)(CO)[C@@H]6C[C@@]5(CC[C@]43C)C(=O)O6)[C@@]2(C)CC[C@@H]1O (some centres not stated),·,0,13,·,56*
N=C1/C(=C/c2cccn2CCOc2ccccc2)C(=O)N=C2SC=C(c3ccccc3)N12,41*,-2,9,20,42
CC(=O)c1c(N)[nH]c(-c2ccccc2)nc1=S,0,-9,24,16,57*
Cc1cc(C)c2c(=N)c3ccccc3n(CCCCCCCCn3c4ccccc4c(=N)c4c(C)cc(C)nc43)c2n1,14,·,·,40*,107*
O=S(=O)(c1ccc(Oc2ccc(F)c(Cl)c2)nc1)N1CCOCC1,6,7,17,-3,7
CC(=O)OCCCNc1cc(Sc2ccc(Cl)cc2)c2nonc2c1[N+](=O)[O-],68*,·,·,92*,104*
CC(NC(C(=O)c1ccccc1)c1ccccc1)c1ccccc1 (configuration not stated),9,·,·,37*,78*
O=c1cc(-c2c(F)c(F)c(F)c(F)c2F)oc2c(F)c(F)c(F)c(F)c12,·,0,52*,·,·
c1ccc(/N=C2\N=C(Nc3ccccn3)c3ccccc32)nc1,-9,-4,24,31,56*
COc1ccc2cc(C#CC3=CC(=O)C[C@H](c4ccc(F)cc4)C3)ccc2c1,-2,·,·,-6,·
Cc1cc(C(=O)N2CCN(Cc3ccc4c(c3)OCO4)CC2)on1,-9,-5,-5,1,-1
OC[C@H]1O[C@H](c2nc(-c3nc(-c4cccc(-n5cccc5)c4)no3)cs2)C[C@@H]1O,3,·,·,-10,·
COc1cc2c(cc1OC)C(c1ccc(-c3ccccc3Cl)o1)=NCC2,49*,-1,9,0,4
O=C(NCc1ccccc1)c1cc(C2CCCN(C(=O)c3ccccc3)C2)on1 (configuration not stated),7,·,·,-5,·
On1ccccc1=S,37,·,·,75*,83*
O=C(/C=C/c1cccs1)c1ccc(N2CCOCC2)cc1,45*,-3,14,1,7
O=C1C=CC(=O)N1c1ccc(-c2nc3ccccc3o2)cc1,-2,·,·,60*,·
c1ccc(Nc2ccccn2)cc1,-9,-1,-8,-4,-1
COc1ccc(-c2sc3ccc(OC)cc3c2-c2ccc(OCCN3CCOCC3)cc2)cc1,52*,·,·,-4,28
Cc1ccccc1-c1ccc(Nc2ccc(N3CCOCC3)cc2)nn1,71*,2,4,3,-12
SMILES,EBI2 block,APJ agonist,APJ antagonist,CXCR6 inh,CCR6 antagonist
COC(=O)C(C(=O)OC)c1ccccc1CNS(=O)(=O)c1ccc(C)cc1,1,·,·,·,·
O=C(/C=C/c1ccccc1)NNC(=O)c1cccc(Cl)c1,1,-2,6,-11,10
CSc1ccc(OC2(C)CCN(Cc3ccc(-c4ccccn4)cc3)C2)cc1 (configuration not stated),-8,·,·,1,·
Oc1ccc(/C=N/Nc2cc(N3CCCC3)nc(N3CCCC3)n2)cc1,55*,-4,1,-2,5
CC(C)(C)c1ccc(S(=O)(=O)/N=C2\C=C(NS(=O)(=O)c3ccccc3)C(=O)c3ccccc32)cc1,-3,-4,0,28,50*
O=C(Nc1ccc(Cl)c(S(=O)(=O)N2CCCC2)c1)c1cc(=O)[nH]c2ccccc12,-2,1,-22,-13,5
CCOc1ccc2c(c1)C(=NNC(=O)c1ccncc1)c1cc(OCC)ccc1-2,8,-12,57*,34,40
CCCOc1ccc(/C=C2\SC(=S)N(CC3CCCO3)C2=O)cc1 (configuration not stated),15,1,-8,7,12
N#C/C(N=Nc1ccccc1O)=N\Nc1ccccc1O,-21,-1,3,13,71*
COCCCn1cc(CN2CC(N3CCSCC3)CS2(=O)=O)nn1 (configuration not stated),-1,·,·,1,·
CCc1nnc(NC(=O)c2cccc(C(=O)Nc3nnc(CC)s3)n2)s1,27,·,·,52*,73*
COc1ccccc1-c1cc(C(=O)Nc2cc(C)n(Cc3ccc(Cl)cc3)n2)no1,52*,-2,-8,-6,13
Cc1cc(NCCCCCCCNc2cc(C)nc3cc([N+](=O)[O-])ccc23)c2ccc([N+](=O)[O-])cc2n1,-1,·,·,0,6
CCCCNc1c(-c2ccc(-c3ccc(OC)cc3)c(OC)c2)nc2ccccn12,54*,6,4,0,-18
CCOc1ccc(NCC(=O)c2ccc(C)cc2)cc1,-6,-2,6,51*,68*
CN(C(=O)c1cccc(NC(=O)Cc2cccc(NC(=O)C3CCCN(C(=O)C4CCCCC4)C3)c2)c1)C1CC1 (configuration not stated),-6,·,·,-2,15
CC(C)=C[C@H]1C[C@H](C)[C@H]2CC[C@H](C)c3c(O)c(O[C@H]4OC[C@H](O)[C@@H](O)[C@@H]4O)c(C)c1c32,9,·,·,4,·
Cc1ccc(CN2C(=O)c3ccccc3C2c2nnnn2-c2c(C)cccc2C)cc1 (configuration not stated),21,·,·,7,·
O=C1NCCCC1C(=O)N/N=C/c1cc([N+](=O)[O-])ccc1O (configuration not stated),2,-4,15,17,45
O=C1/C(=C/c2ccc(O)cc2)SC(=S)N1CC1CCCO1 (configuration not stated),10,-9,49*,37,44
COc1ccc(NC(=O)C(c2ccccc2)n2c(=O)c(-c3ccco3)nc3ccccc32)cc1 (configuration not stated),11,·,·,·,·
Oc1ccc(Cl)cc1CNc1ccc(Br)cn1,41*,-1,-9,-7,14
